{
  "source": "ChEMBL document CHEMBL1649147",
  "about": "“Antistaphylococcal activity of dihydrophthalazine antifolates, a family of novel antibacterial drugs” (2009)",
  "key": {"[1]": {"system": "Staphylococcus aureus", "test": "Antibacterial activity against methicillin-resistant Staphylococcus aureus ATCC 43300 by broth macrodilution method", "assay_type": "functional", "settings": "ATCC43300"}, "[2]": {"system": "Staphylococcus epidermidis", "test": "Antibacterial activity against coagulase-negative Staphylococcus epidermidis 225 after 10 passages in MBH without antibiotic by agar dilution method", "assay_type": "functional", "in_short": "(§1)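 After drug-selective serial passage, selected clones were passaged 10 times in antibiotic-free MHB. MICs were then redetermined, and the change is expressed as log2 dilution steps.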"}, "[3]": {"system": "Staphylococcus aureus", "test": "Antibacterial activity against methicillin-susceptible Staphylococcus aureus 505 by broth macrodilution method", "assay_type": "functional"}, "[4]": {"system": "Staphylococcus aureus", "test": "Antibacterial activity against vancomycin-resistant Staphylococcus aureus VRS1 after 10 passages in MHB without antibiotic by agar dilution method", "assay_type": "functional", "in_short": "(§2)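 Clones from the end of drug passage were transferred 10 times in MHB without antibiotic, then retested by agar dilution. MIC change is expressed as log2 dilution steps.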"}, "[5]": {"system": "Staphylococcus epidermidis", "test": "Antibacterial activity against coagulase-negative Staphylococcus epidermidis 197 assessed as change in MIC by agar dilution method after serial passages in presence of antibiotic relative to control", "assay_type": "functional", "in_short": "(§3)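 Serial passage under drug. Inoculum was ~1 × 10^6 CFU/ml from overnight MHA growth, in 1 ml MHB at 35°C for 24 h. Drug ranged from 4 log2 steps above to 3 log2 steps below the MIC. […] MIC change is given as log2 steps.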"}, "[6]": {"system": "Staphylococcus epidermidis", "test": "Antibacterial activity against coagulase-negative Staphylococcus epidermidis 345 assessed as change in MIC by agar dilution method after serial passages in the absence of antibiotic relative to control", "assay_type": "functional", "in_short": "as §1"}, "[7]": {"system": "Staphylococcus epidermidis", "test": "Antibacterial activity against coagulase-negative Staphylococcus epidermidis 225 assessed as change in MIC by agar dilution method after serial passages in the absence of antibiotic relative to control", "assay_type": "functional", "in_short": "as §1"}, "[8]": {"system": "Staphylococcus aureus", "test": "Antibacterial activity against methicillin-susceptible Staphylococcus aureus ATCC 29213 by broth macrodilution method", "assay_type": "functional", "settings": "ATCC29213"}, "[9]": {"system": "Staphylococcus aureus", "test": "Antibacterial activity against vancomycin-resistant Staphylococcus aureus VRS1 assessed as change in MIC by agar dilution method after serial passages in presence of antibiotic relative to control", "assay_type": "functional", "in_short": "(§4)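 Daily serial passage for up to 50 days at 35°C for 24 h in 1 ml MHB. […] Each transfer used 10 µl from the tube nearest the MIC (1–2 dilutions below) with the same turbidity as the drug-free control. […] MICs were measured by agar dilution, with changes given as log2 steps.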"}, "[10]": {"system": "Staphylococcus epidermidis", "test": "Antibacterial activity against coagulase-negative Staphylococcus epidermidis 345 by agar dilution method", "assay_type": "functional", "in_short": "(§5)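 MICs by agar dilution on Mueller-Hinton agar following CLSI guidelines. S. aureus ATCC 29213 and E. faecalis ATCC 29212 were run as quality controls with each set, and test-strain MICs were kept only if control MICs fell within acceptable ranges.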"}, "[11]": {"system": "Staphylococcus epidermidis", "test": "Antibacterial activity against methicillin-resistant coagulase-negative Staphylococcus epidermidis 345 by broth macrodilution method", "assay_type": "functional"}, "[12]": {"system": "coagulase-negative staphylococci", "test": "Antibacterial activity against methicillin-resistant coagulase-negative staphylococci by agar dilution method"}, "[13]": {"system": "coagulase-negative staphylococci", "test": "Antibacterial activity against methicillin-susceptible coagulase-negative staphylococci by agar dilution method"}, "[14]": {"system": "Staphylococcus epidermidis", "test": "Antibacterial activity against coagulase-negative Staphylococcus epidermidis 051 after 10 passages in MBH without antibiotic by agar dilution method", "assay_type": "functional", "in_short": "as §1"}, "[15]": {"system": "Staphylococcus epidermidis", "test": "Antibacterial activity against coagulase-negative Staphylococcus epidermidis 057 after 10 passages in MBH without antibiotic by agar dilution method", "assay_type": "functional", "in_short": "as §1"}, "[16]": {"system": "Staphylococcus aureus", "test": "Antibacterial activity against methicillin-resistant Staphylococcus aureus 507 by broth macrodilution method", "assay_type": "functional"}, "[17]": {"system": "Staphylococcus aureus", "test": "Antibacterial activity against Staphylococcus aureus 145 assessed as change in MIC by agar dilution method after serial passages in the absence of antibiotic relative to control", "assay_type": "functional", "in_short": "as §1"}, "[18]": {"system": "coagulase-negative staphylococci", "test": "Antibacterial activity against Tmp-susceptible coagulase-negative staphylococci by agar dilution method"}, "[19]": {"system": "Staphylococcus epidermidis", "test": "Antibacterial activity against coagulase-negative Staphylococcus epidermidis 057 by agar dilution method", "assay_type": "functional", "in_short": "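Agar dilution MIC determined on Mueller-Hinton agar following CLSI guidelines. S. aureus ATCC 29213 and Enterococcus faecalis ATCC 29212 were run as quality controls with each set, and test MICs were accepted only when the control MICs fell within acceptable ranges. Test organism was a coagulase-negative S. epidermidis strain.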"}, "[20]": {"system": "Staphylococcus aureus", "test": "Antibacterial activity against Tmp-susceptible coagulase-negative Staphylococcus aureus by agar dilution method", "assay_type": "functional", "in_short": "as §5"}, "[21]": {"system": "Staphylococcus aureus", "test": "Antibacterial activity against methicillin-susceptible Staphylococcus aureus by agar dilution method", "assay_type": "functional", "in_short": "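Agar dilution on Mueller-Hinton agar per CLSI guidelines. S. aureus ATCC 29213 and E. faecalis ATCC 29212 were run with each set, and test MICs were accepted only when the control strains fell within acceptable ranges.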"}, "[22]": {"system": "Staphylococcus epidermidis", "test": "Antibacterial activity against coagulase-negative Staphylococcus epidermidis 225 by agar dilution method", "assay_type": "functional", "in_short": "as §5"}, "[23]": {"system": "Staphylococcus aureus", "test": "Antibacterial activity against methicillin-susceptible Staphylococcus aureus ATCC 29213 after 50 passages by agar dilution method", "assay_type": "functional", "settings": "ATCC29213", "in_short": "as §4"}, "[24]": {"system": "Staphylococcus epidermidis", "test": "Antibacterial activity against methicillin-resistant coagulase-negative Staphylococcus epidermidis 197 by broth macrodilution method", "assay_type": "functional"}, "[25]": {"system": "coagulase-negative staphylococci", "test": "Antibacterial activity against Tmp-resistant coagulase-negative staphylococci by agar dilution method"}, "[26]": {"system": "Staphylococcus epidermidis", "test": "Antibacterial activity against coagulase-negative Staphylococcus epidermidis 051 by agar dilution method", "assay_type": "functional", "in_short": "as §5"}, "[27]": {"system": "Staphylococcus aureus", "test": "Antibacterial activity against vancomycin-resistant Staphylococcus aureus VRS1 assessed as change in MIC by agar dilution method after serial passages in the absence of antibiotic relative to control", "assay_type": "functional", "in_short": "as §2"}, "[28]": {"system": "Staphylococcus aureus", "test": "Antibacterial activity against methicillin-susceptible, vancomycin-intermediate Staphylococcus aureus 505 by broth macrodilution method", "assay_type": "functional"}, "[29]": {"system": "Staphylococcus epidermidis", "test": "Antibacterial activity against methicillin-resistant coagulase-negative Staphylococcus epidermidis 197 after 50 passages by agar dilution method", "assay_type": "functional", "in_short": "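Daily serial passage for up to 50 days at 35°C for 24 h in 1 ml MHB. Each transfer used 10 µl from the tube nearest the MIC (1–2 dilutions below) with the same turbidity as the drug-free control. MICs were measured by agar dilution, with changes given as log2 steps.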"}, "[30]": {"system": "Staphylococcus aureus", "test": "Antibacterial activity against vancomycin-resistant Staphylococcus aureus VRS1 by broth macrodilution method", "assay_type": "functional", "in_short": "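Michigan VRSA strain, one of 12 staphylococci later used in time-kill studies. MIC was determined by broth macrodilution and reported in μg/ml.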"}, "[31]": {"system": "Staphylococcus epidermidis", "test": "Antibacterial activity against methicillin-resistant coagulase-negative Staphylococcus epidermidis 074 by broth macrodilution method", "assay_type": "functional"}, "[32]": {"system": "Staphylococcus epidermidis", "test": "Antibacterial activity against coagulase-negative Staphylococcus epidermidis 057 assessed as change in MIC by agar dilution method after serial passages in the absence of antibiotic relative to control", "assay_type": "functional", "in_short": "as §1"}, "[33]": {"system": "Staphylococcus epidermidis", "test": "Antibacterial activity against coagulase-negative Staphylococcus epidermidis 345 after 10 passages in MBH without antibiotic by agar dilution method", "assay_type": "functional", "in_short": "as §1"}, "[34]": {"system": "Staphylococcus aureus", "test": "Antibacterial activity against Staphylococcus aureus 145 after 10 passages in MHB without antibiotic by agar dilution method", "assay_type": "functional", "in_short": "as §1"}, "[35]": {"system": "Staphylococcus aureus", "test": "Antibacterial activity against Staphylococcus aureus ATCC 43300 assessed as change in MIC by agar dilution method after serial passages in presence of antibiotic relative to control", "assay_type": "functional", "in_short": "as §3"}},
  "data": [
    {"smiles": "COc1ncc(C2c3ccccc3C=NN2C(=O)/C=C/c2cc(Cc3cnc(N)nc3N)cc(OC)c2OC)cn1", "note": "(centres undefined)", "values": [
      {"measurement": "MIC", "setting": "[1]", "result": 0.03, "unit": "µg/mL"},
      {"measurement": "MIC", "setting": "[2]", "result": 8, "unit": "µg/mL"},
      {"measurement": "MIC", "setting": "[3]", "result": 0.03, "unit": "µg/mL"},
      {"measurement": "MIC", "setting": "[4]", "result": 128, "unit": "µg/mL"},
      {"measurement": "fold change (FC)", "setting": "[5]", "result": 5},
      {"measurement": "fold change (FC)", "setting": "[6]", "result": -3},
      {"measurement": "fold change (FC)", "setting": "[7]", "result": -4},
      {"measurement": "MIC", "setting": "[8]", "result": 0.03, "unit": "µg/mL"},
      {"measurement": "fold change (FC)", "setting": "[9]", "result": 9},
      {"measurement": "MIC", "setting": "[10]", "result": 0.125, "unit": "µg/mL"},
      {"measurement": "MIC", "setting": "[11]", "result": 0.06, "unit": "µg/mL"},
      {"measurement": "MIC50", "setting": "[12]", "result": 0.06, "unit": "µg/mL"},
      {"measurement": "MIC90", "setting": "[12]", "result": 0.5, "unit": "µg/mL"},
      {"measurement": "MIC90", "setting": "[13]", "result": 0.06, "unit": "µg/mL"},
      {"measurement": "MIC", "setting": "[14]", "result": 16, "unit": "µg/mL"},
      {"measurement": "MIC", "setting": "[15]", "result": 128, "unit": "µg/mL"},
      {"measurement": "MIC", "setting": "[16]", "result": 0.06, "unit": "µg/mL"},
      {"measurement": "fold change (FC)", "setting": "[17]", "result": -4},
      {"measurement": "MIC50", "setting": "[18]", "result": 0.016, "unit": "µg/mL"},
      {"measurement": "MIC90", "setting": "[18]", "result": 0.03, "unit": "µg/mL"},
      {"measurement": "MIC", "setting": "[19]", "result": 8, "unit": "µg/mL"},
      {"measurement": "MIC", "setting": "[20]", "result": "≤ 0.008", "unit": "µg/mL"},
      {"measurement": "MIC50", "setting": "[21]", "result": 0.03, "unit": "µg/mL"},
      {"measurement": "MIC90", "setting": "[21]", "result": 0.25, "unit": "µg/mL"},
      {"measurement": "MIC", "setting": "[22]", "result": 0.25, "unit": "µg/mL"},
      {"measurement": "MIC", "setting": "[23]", "result": 8, "unit": "µg/mL"},
      {"measurement": "MIC", "setting": "[24]", "result": 0.008, "unit": "µg/mL"},
      {"measurement": "MIC50", "setting": "[25]", "result": 0.125, "unit": "µg/mL"},
      {"measurement": "MIC90", "setting": "[25]", "result": 0.5, "unit": "µg/mL"},
      {"measurement": "MIC", "setting": "[26]", "result": 0.25, "unit": "µg/mL"},
      {"measurement": "fold change (FC)", "setting": "[27]", "result": -1},
      {"measurement": "MIC", "setting": "[28]", "result": 0.016, "unit": "µg/mL"},
      {"measurement": "MIC", "setting": "[29]", "result": 1, "unit": "µg/mL"},
      {"measurement": "MIC", "setting": "[30]", "result": 1, "unit": "µg/mL"},
      {"measurement": "MIC", "setting": "[31]", "result": 0.06, "unit": "µg/mL"},
      {"measurement": "fold change (FC)", "setting": "[32]", "result": 0},
      {"measurement": "MIC", "setting": "[33]", "result": 2, "unit": "µg/mL"},
      {"measurement": "MIC", "setting": "[34]", "result": 16, "unit": "µg/mL"},
      {"measurement": "fold change (FC)", "setting": "[35]", "result": 7}
    ]}
  ]
}
